Results reported in ChEMBL document CHEMBL2413013, “Triplex-forming ability of oligonucleotides containing 1-aryl-1,2,3-triazole nucleobases linked via a two atom-length spacer” (Bioorg Med Chem, 2013).

Legend:
[1] = Binding affinity to hairpin double stranded DNA TA base pair in sodium cacodylate buffer at pH 6.8 assessed as triplex-forming ability measuring melting temperature after by UV melting experiment
Method in brief: (§1)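 TFO and hairpin dsDNA target, each strand at 1.89 μM final, in 10 mM sodium cacodylate (pH 6.8) with 100 mM KCl and 50 mM MgCl₂. Annealed in boiling water, then cooled slowly to 5 °C. Melting was followed at 260 nm from 5 to 90 °C at 0.5 °C/min. Tm was taken by the two-point average method, mean of three independent runs.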

[2] = Binding affinity to hairpin double stranded DNA AT base pair in sodium cacodylate buffer at pH 6.8 assessed as triplex-forming ability measuring melting temperature after by UV melting experiment; method in brief: as §1
[3] = Binding affinity to hairpin double stranded DNA GC base pair in sodium cacodylate buffer at pH 6.8 assessed as triplex-forming ability measuring melting temperature after by UV melting experiment; method in brief: as §1
[4] = Binding affinity to hairpin double stranded DNA CG base pair in sodium cacodylate buffer at pH 6.8 assessed as triplex-forming ability measuring melting temperature after by UV melting experiment; method in brief: as §1

| Tm [1] [°C] | Tm [2] [°C] | Tm [3] [°C] | Tm [4] [°C] | Compound |
| --- | --- | --- | --- | --- |
| 21 | 20 | 21 | 24 | Cc1cn([C@H]2C[C@H](O[PH](OCCC#N)(OC[C@H]3O[C@@H](n4cc(C)c(=O)[nH]c4=O)C[C@@H]3O[PH](OCCC#N)(OC[C@H]3O[C@@H](n4cc(C)c(=O)[nH]c4=O)C[C@@H]3O[PH](OCCC#N)(OC[C@H]3O[C@@H](n4cc(C)c(=O)[nH]c4=O)C[C@@H]3O[PH](OCCC#N)(OC[C@H]3O[C@@H](n4cc(C)c(=O)[nH]c4=O)C[C@@H]3O[PH](OCCC#N)(OC(C)[C@H]3O[C@@H](n4ccc(N)nc4=O)C[C@@H]3O[PH](OCCC#N)(OC[C@H]3O[C@@H](n4cc(C)c(=O)[nH]c4=O)C[C@@H]3O[PH](OCCC#N)(OC[C@H]3O[C@@H](OCc4cn(-c5cccc(O)c5)nn4)C[C@@H]3OP(=O)(O)OC[C@H]3O[C@@H](n4cc(C)c(=O)[nH]c4=O)C[C@@H]3O[PH](OCCC#N)(OC(C)[C@H]3O[C@@H](n4ccc(N)nc4=O)C[C@@H]3O[PH](OCCC#N)(OC[C@H]3O[C@@H](n4cc(C)c(=O)[nH]c4=O)C[C@@H]3O[PH](OCCC#N)(OC(C)[C@H]3O[C@@H](n4ccc(N)nc4=O)C[C@@H]3O[PH](OCCC#N)(OC[C@H]3O[C@@H](n4cc(C)c(=O)[nH]c4=O)C[C@@H]3O[PH](OCCC#N)(OC(C)[C@H]3O[C@@H](n4ccc(N)nc4=O)C[C@@H]3O[PH](OCCC#N)(OC[C@H]3O[C@@H](n4cc(C)c(=O)[nH]c4=O)C[C@@H]3O)N(C(C)C)C(C)C)N(C(C)C)C(C)C)N(C(C)C)C(C)C)N(C(C)C)C(C)C)N(C(C)C)C(C)C)N(C(C)C)C(C)C)N(C(C)C)C(C)C)N(C(C)C)C(C)C)N(C(C)C)C(C)C)N(C(C)C)C(C)C)N(C(C)C)C(C)C)N(C(C)C)C(C)C)N(C(C)C)C(C)C)[C@@H](CO)O2)c(=O)[nH]c1=O (stereo partly drawn) |
| 18 | 16 | 19 | 20 | Cc1cn([C@H]2C[C@H](O[PH](OCCC#N)(OC[C@H]3O[C@@H](n4cc(C)c(=O)[nH]c4=O)C[C@@H]3O[PH](OCCC#N)(OC[C@H]3O[C@@H](n4cc(C)c(=O)[nH]c4=O)C[C@@H]3O[PH](OCCC#N)(OC[C@H]3O[C@@H](n4cc(C)c(=O)[nH]c4=O)C[C@@H]3O[PH](OCCC#N)(OC[C@H]3O[C@@H](n4cc(C)c(=O)[nH]c4=O)C[C@@H]3O[PH](OCCC#N)(OC(C)[C@H]3O[C@@H](n4ccc(N)nc4=O)C[C@@H]3O[PH](OCCC#N)(OC[C@H]3O[C@@H](n4cc(C)c(=O)[nH]c4=O)C[C@@H]3O[PH](OCCC#N)(OC[C@H]3O[C@@H](CCc4cn(-c5ccccc5C(N)=O)nn4)C[C@@H]3OP(=O)(O)OC[C@H]3O[C@@H](n4cc(C)c(=O)[nH]c4=O)C[C@@H]3O[PH](OCCC#N)(OC(C)[C@H]3O[C@@H](n4ccc(N)nc4=O)C[C@@H]3O[PH](OCCC#N)(OC[C@H]3O[C@@H](n4cc(C)c(=O)[nH]c4=O)C[C@@H]3O[PH](OCCC#N)(OC(C)[C@H]3O[C@@H](n4ccc(N)nc4=O)C[C@@H]3O[PH](OCCC#N)(OC[C@H]3O[C@@H](n4cc(C)c(=O)[nH]c4=O)C[C@@H]3O[PH](OCCC#N)(OC(C)[C@H]3O[C@@H](n4ccc(N)nc4=O)C[C@@H]3O[PH](OCCC#N)(OC[C@H]3O[C@@H](n4cc(C)c(=O)[nH]c4=O)C[C@@H]3O)N(C(C)C)C(C)C)N(C(C)C)C(C)C)N(C(C)C)C(C)C)N(C(C)C)C(C)C)N(C(C)C)C(C)C)N(C(C)C)C(C)C)N(C(C)C)C(C)C)N(C(C)C)C(C)C)N(C(C)C)C(C)C)N(C(C)C)C(C)C)N(C(C)C)C(C)C)N(C(C)C)C(C)C)N(C(C)C)C(C)C)[C@@H](CO)O2)c(=O)[nH]c1=O (stereo partly drawn) |
